OX1R antag-1 – antagonists of human orexin 1 receptor (OX1R). inhibition, % at 6.6 µM. 330,000 compounds, 1.8% hits. Orexin/Hypocretin receptor type 1 (Homo sapiens), O43613. OX1R-expressing cells, FRET antagonist read-out. AID 485270, 2010; in the data active = inhibition mostly above about 38%, no sharp cut-off; inactive = mostly below about 40%
Target sequence (O43613 whole entry, looked up): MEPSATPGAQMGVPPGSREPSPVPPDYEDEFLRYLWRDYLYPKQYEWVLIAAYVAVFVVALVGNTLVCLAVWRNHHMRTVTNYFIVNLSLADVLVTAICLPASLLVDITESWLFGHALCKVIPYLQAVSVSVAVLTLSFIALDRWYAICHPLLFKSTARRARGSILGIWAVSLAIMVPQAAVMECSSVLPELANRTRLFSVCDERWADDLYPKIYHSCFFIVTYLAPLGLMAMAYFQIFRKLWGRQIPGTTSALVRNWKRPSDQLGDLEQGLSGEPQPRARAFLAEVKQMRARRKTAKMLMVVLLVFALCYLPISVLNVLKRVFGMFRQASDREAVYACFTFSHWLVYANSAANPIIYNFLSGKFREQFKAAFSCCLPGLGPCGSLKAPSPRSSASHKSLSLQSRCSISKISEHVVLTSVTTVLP
CHO parental Ca – ATP-evoked calcium signal inhibitors, parental CHO, primary screen, counter-screen for OX1R antagonist project, cell-based, fluorescence, Fluo-8 calcium dye. parental CHO-K1, ATP-induced calcium, Fluo-8 fluorescence. inhibition, % at 5.6 µM. 330,000 compounds, 0.63% hits. AID 463079, 2010;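 active = inhibition above that plate's mean sample inhibition plus 3 SD, cut at about 26% in these data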
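material = parental CHO cells | also added = ATP as calcium-mobilizing challenge | dosing = single point at 5.6 µM | detection = intracellular calcium via Fluo-8 no-wash fluorescent dye | read-out = % inhibition | benchmarks = low control ATP plus DMSO, high control DMSO only | repeats = one well per compound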
OX1R antag-2 – OX1R (HCRTR1) antagonists, primary screen, fluorescence, CHO/OX1R cells, Fluo-8 calcium, orexin A; inhibition, % at 5 µM; 330,000 compounds, 0.43% hits; Fluo-8 calcium fluorescence; AID 434989, 2010;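 active = inhibition above its plate's threshold, mean inhibition of all tested compounds on the plate plus 3 SD, cut at about 37% in these data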
TAAR1 antagonist – human TAAR1 antagonists, primary screen, Fluo-8 calcium fluorescence, CHO RD-HGA16 cells | antagonist | 360,000 compounds, 1.5% hits | AID 624466, 2012 | Trace amine-associated receptor 1 (Homo sapiens), Q96RJ0 | inhibition, % at 3 µM;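 active = inhibition above a per-plate cutoff, the mean inhibition of test compounds on that plate plus 3 SD, cut at about 49% in these data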
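Test system: RD-HGA16 CHO cells with stable hTAAR1 and Gα16 / Probe or stimulus: EC80 β-phenethylamine stimulus / Times: seeding 17-24 h prior, 75-min 37 °C, 30-min RT dye loading / Detection: Fluo-8 calcium-sensitive fluorescence / Read-out basis: % inhibition scaled between DMSO and EC80 PEA controls / Repeats: singlicate, one well per test compound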
TAAR1 ag – human TAAR1 agonists, primary screen, Fluo-8 calcium fluorescence, CHO RD-HGA16 cells. Trace amine-associated receptor 1 (Homo sapiens), Q96RJ0. vehicle wells 0%, saturating PEA agonist 100%. activation, % at 3 µM. 360,000 compounds, 0.99% hits. AID 624467, 2012;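 active = activation above the mean activation of all test compounds in the run plus 3 SD, cut at about 38% in these data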
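System: CHO RD-HGA16 cells carrying human TAAR1 plus Gα16; Incubation: 17-24 h seeding, 75 min 37 °C dye, 30 min RT; Measured by: Fluo-8 fluorescence, 5 s baseline then 140 s kinetic read; Control set: DMSO and PEA EC100; Replication: single well for each compound.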
GPR7 antag – GPR7 receptor antagonists, primary screen, cell-based, fluorescence, single concentration | GPR7-expressing cells, fluorescence antagonist assay | Neuropeptides B/W receptor type 1 (Homo sapiens), P48145 | 290,000 compounds, 1.1% hits | inhibition, % at 4.4 µM; in the data active = inhibition above about 16%, passing the limit was not always enough;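 note: cells stimulated with the agonist NPW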
Target sequence (P48145 whole entry, looked up): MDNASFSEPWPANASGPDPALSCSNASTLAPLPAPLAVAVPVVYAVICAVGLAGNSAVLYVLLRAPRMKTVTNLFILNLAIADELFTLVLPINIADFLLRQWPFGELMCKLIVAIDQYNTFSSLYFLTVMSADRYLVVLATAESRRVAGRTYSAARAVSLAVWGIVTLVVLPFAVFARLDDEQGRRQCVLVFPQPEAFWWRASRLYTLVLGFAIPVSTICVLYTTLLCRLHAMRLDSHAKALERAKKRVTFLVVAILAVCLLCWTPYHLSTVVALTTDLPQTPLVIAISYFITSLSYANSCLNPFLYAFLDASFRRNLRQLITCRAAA
OX1R Fluo8 conf – OX1R (HCRTR1) antagonists, confirmation, fluorescence, CHO/OX1R cells, Fluo-8 calcium, orexin A; shares compounds with OX1R antag-2; AID 492963, 2010; orexin A calcium Fluo-8 fluorescence; inhibition, % at 5 µM; 1,100 compounds, 38% hits; in the data active = inhibition above about 29%
CHO Ca counter – ATP-evoked calcium inhibition in parental CHO, counter-screen for OX1R antagonist project, cell-based, fluorescence, CHO-K1, triplicate; shares compounds with OX1R antag-2; 1,100 compounds, 9.3% hits; AID 492965, 2010; inhibition, % at 5.6 µM; ATP-induced calcium, Fluo-8 fluorescence;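 active = inhibition above a per-plate limit, the mean inhibition of that plate's test compounds plus 3 SD, cut at about 25% in these data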
OX1R HTRF conf – OX1R (HCRTR1) antagonists, confirmation, cell-based, HTRF. shares compounds with OX1R antag-1. OX1R-expressing cells, HTRF antagonist assay. inhibition, % at 6.6 µM. 1,800 compounds, 49% hits. AID 492964, 2010; in the data active = inhibition above about 55%;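 note: CHO cells expressing OX1R stimulated with orexin A at about EC80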
CHO-K1 HTRF cnt – signal inhibition in parental CHO-K1 cells, counter-screen for OX1R antagonist project, cell-based, HTRF; shares compounds with OX1R antag-1; HTRF counterscreen; inhibition, % at 6.6 µM; 1,800 compounds, 48% hits; in the data active = inhibition above about 17%
Large screens that a line does not name were inactive (follow-up assays come after a bar, where shown). Shown are actives, neighbours in structure and some others; about 4.5% of the full set was active somewhere.

COc1ccc(N2C(=O)c3n[nH]c(C(C)C)c3C2c2ccc(C)cc2)cc1 (stereo not drawn)	none (no result: OX1R antag-1, CHO parental Ca, OX1R antag-2, GPR7 antag)
CCn1c(SCC(=O)Nc2nc(-c3ccccc3)cs2)nnc1-c1ccccc1O	OX1R antag-1 86, OX1R antag-2 79 | OX1R Fluo8 conf inactive | CHO Ca counter inactive | OX1R HTRF conf 86 | CHO-K1 HTRF cnt inactive
O=C(C(=O)N(C1CCCCC1)C1CCCCC1)c1ccccc1	none (no result: OX1R antag-1, CHO parental Ca, OX1R antag-2, GPR7 antag)
CCOc1ccc(/C=N/NC(=O)c2cc3c(OC)cc(OC)cc3[nH]2)cc1OC	OX1R antag-1 81 | OX1R Fluo8 conf 42 | CHO Ca counter inactive | OX1R HTRF conf 89 | CHO-K1 HTRF cnt inactive
COc1cccc(CN(Cc2ccco2)S(=O)(=O)c2ccc(S(=O)(=O)NCc3ccccc3)cc2)c1OC	OX1R antag-1 60, OX1R antag-2 70 | OX1R Fluo8 conf 40 | CHO Ca counter inactive | OX1R HTRF conf 84 | CHO-K1 HTRF cnt inactive
CC(CC(=O)Nc1cccc(S(=O)(=O)N2CCCCC2)c1)c1ccccc1 (stereo not drawn)	OX1R antag-1 29 (no result: GPR7 antag) | OX1R Fluo8 conf inactive | CHO Ca counter inactive | OX1R HTRF conf inactive | CHO-K1 HTRF cnt inactive
Cc1ccc(S(=O)(=O)N2C[C@]3(O)C[C@@H]4C(=O)N(c5ccccc5)C(=O)[C@@H]4C[C@]3(OC(=O)Nc3cccs3)C2)cc1	none (no result: OX1R antag-1, CHO parental Ca, OX1R antag-2, GPR7 antag)
O=C(CNS(=O)(=O)c1ccc(Cl)c(C(F)(F)F)c1)NC1CCCCCC1	none (no result: GPR7 antag)
COC(=O)c1ccc(NS(=O)(=O)c2ccc(-c3cc(C)no3)s2)cc1	none
CN(C)C(CNC(=O)C1CCCN1C(=O)c1cccs1)c1ccccc1 (stereo not drawn)	none (no result: GPR7 antag)
CCOC(=O)c1ccc2nc(NC(=O)c3ccco3)sc2c1	OX1R antag-1 81 | OX1R Fluo8 conf 35 | CHO Ca counter inactive | OX1R HTRF conf 86 | CHO-K1 HTRF cnt 18
COc1ccc(C)cc1NCc1cc(=O)oc2cc(-c3ccccc3)c(O)cc12	none
CSc1cccc(NC(=O)C2CCCN(S(=O)(=O)c3cccs3)C2)c1 (stereo not drawn)	OX1R antag-1 61, OX1R antag-2 42 | OX1R Fluo8 conf 50 | CHO Ca counter inactive | OX1R HTRF conf 78 | CHO-K1 HTRF cnt inactive
COc1ccc(C)cc1NC(=O)C1CCCN(S(=O)(=O)c2cccc3cccnc23)C1 (stereo not drawn)	OX1R antag-1 79 (no result: TAAR1 antagonist, TAAR1 ag) | OX1R Fluo8 conf inactive | CHO Ca counter inactive | OX1R HTRF conf 80 | CHO-K1 HTRF cnt inactive
COc1cccc(NC(=O)[C@@H]2CCCN2S(=O)(=O)c2cccc3cccnc23)c1	OX1R antag-1 84, OX1R antag-2 47 (no result: GPR7 antag) | OX1R Fluo8 conf 50 | CHO Ca counter inactive | OX1R HTRF conf 84 | CHO-K1 HTRF cnt inactive
COc1cc(/C=N/Nc2nc(C)cc(C)n2)ccc1O	none (no result: OX1R antag-1, CHO parental Ca, OX1R antag-2, GPR7 antag)
CCCCn1c(N)c(N(Cc2ccccc2OC)C(=O)C(C)C)c(=O)[nH]c1=O	none
COc1ccc(C)cc1NC(=O)CSc1ccc(-c2ccco2)nn1	none
CSc1cccc(NC(=O)C2CCCN2S(=O)(=O)c2ccc(Br)s2)c1 (stereo not drawn)	OX1R antag-1 89, OX1R antag-2 98 | OX1R Fluo8 conf 93 | CHO Ca counter inactive | OX1R HTRF conf 91 | CHO-K1 HTRF cnt inactive
Cc1cc(N2CCNC[C@H]2C)ccc1N1CCN(Cc2ccccc2)[C@H](C)C1	none (no result: OX1R antag-1, CHO parental Ca, OX1R antag-2, GPR7 antag)
COc1ccc(C(c2sc3nc(C)nn3c2O)N2CCc3ccccc3C2)cc1 (stereo not drawn)	none
Nc1nc(CSc2nnnn2-c2ccccc2)nc(N2CCCc3ccccc32)n1	OX1R antag-1 83, OX1R antag-2 65 | OX1R Fluo8 conf 30 | CHO Ca counter inactive | OX1R HTRF conf inactive | CHO-K1 HTRF cnt inactive
COc1ccccc1C(=O)Nc1nnc(-c2ccco2)s1	OX1R antag-1 59, OX1R antag-2 55 | OX1R Fluo8 conf inactive | CHO Ca counter inactive | OX1R HTRF conf 56 | CHO-K1 HTRF cnt inactive
CN(C)CCCNS(=O)(=O)c1ccc(N2CCN(Cc3ccc4c(c3)OCO4)CC2)c([N+](=O)[O-])c1	none
COc1ccccc1C(CC(=O)Nc1ccc(Cl)cc1)c1ccc(OC(C)C)cc1 (stereo not drawn)	none
CCC1CN(S(=O)(=O)c2cc(-c3cc(C)no3)ccc2OC)c2cc(C)ccc2O1 (stereo not drawn)	OX1R antag-1 73, OX1R antag-2 63 | OX1R Fluo8 conf inactive | CHO Ca counter inactive | OX1R HTRF conf 86 | CHO-K1 HTRF cnt inactive
COc1ccccc1OCCNc1ccc(S(=O)(=O)N2CCCC2)cn1	none (no result: OX1R antag-1, CHO parental Ca, OX1R antag-2, GPR7 antag)
CC[C@]12c3[nH]c4cc(-c5ccco5)ccc4c3CCN1C(=O)[C@@H](CC(=O)NC/C=C(\C)CCC=C(C)C)C[C@@H]2C(=O)N1CCN(C(=O)c2ccco2)CC1	OX1R antag-1 58, OX1R antag-2 94 (no result: TAAR1 antagonist, TAAR1 ag, GPR7 antag) | OX1R Fluo8 conf 74 | CHO Ca counter inactive | OX1R HTRF conf 76 | CHO-K1 HTRF cnt inactive
COc1ccc(C2=NOC(Cn3nc(-c4ccccc4)cc3C(=O)NCc3cccc(Br)c3)C2)cc1 (stereo not drawn)	none (no result: GPR7 antag)
COc1ccc(C)cc1NC(=O)c1ccccc1NS(=O)(=O)c1ccc(Cl)s1	OX1R antag-1 62 | OX1R Fluo8 conf inactive | CHO Ca counter 46 | OX1R HTRF conf inactive | CHO-K1 HTRF cnt inactive
CC1CCN(c2cc(N3CCOCC3)c(F)cc2[N+](=O)[O-])CC1	none
COc1ccc(OC)c(/C=N/NC(=O)c2cc3c(OC)cccc3[nH]2)c1	OX1R antag-1 101, OX1R antag-2 71 | OX1R Fluo8 conf 32 | CHO Ca counter inactive | OX1R HTRF conf 89 | CHO-K1 HTRF cnt inactive
